The array DNA melting data of Ke et al. (doi:10.1101/2024.01.08.574731)

Legend:
[1] = folding enthalpy; higher = less favourable; fluorescence melt of hairpins on a sequencing array, two-state fit; details: sodium 0.088 M
In short: (§1)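 Library hairpins on a sequenced MiSeq flow cell carried annealed Cy3 and quencher oligos, and their Cy3 fluorescence was imaged in 50 mM Na-HEPES pH 8.0 with 25 mM NaCl, in 2.5 °C steps up to 60 °C. Signals were normalised to Cy3 before quenching and to control constructs. Melting temperature and folding enthalpy were obtained from bootstrapped two-state fits, combined by inverse-variance weighting across four replicates, and the fitted temperatures were then raised by 9.35 °C to match UV melts.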

[2] = melting temperature; fluorescence melt of hairpins on a sequencing array, two-state fit, raised by 9.35 °C to match UV melts; details: sodium 0.088 M
In short: as §1

Sequence: GCGACGCGAAAGCATCGC ((((.((....)).))))
- folding enthalpy [1]: -43.2 kcal/mol
- Tm [2]: 66.9 °C

Sequence: GTGGGGGGAAACCCCTGC (..((((....))))..)
- folding enthalpy [1]: -11.5 kcal/mol
- Tm [2]: 42.3 °C

Sequence: GCCGCGCGAAAGCGTTGC ((..(((....)))..))
- folding enthalpy [1]: -14.6 kcal/mol
- Tm [2]: 44.1 °C

Sequence: GCATAAGCGAAAGCTTGC (((..(((....))))))
- folding enthalpy [1]: -14.7 kcal/mol
- Tm [2]: 46.3 °C

Sequence: GACCCCGAAAGGGAGGTC ((((((....)))..)))
- folding enthalpy [1]: -21.8 kcal/mol
- Tm [2]: 49.4 °C

Sequence: GTGTCTACGAAAGTACAC (((..(((....))))))
- folding enthalpy [1]: -13.2 kcal/mol
- Tm [2]: 38.5 °C

Sequence: GCCTCGCGAAAGCTAAGC ((.(.((....)).).))
- folding enthalpy [1]: -6.03 kcal/mol
- Tm [2]: 25.6 °C

Sequence: GCTCATCGAAAGATCAGC (((.(((....))).)))
- folding enthalpy [1]: -29.6 kcal/mol
- Tm [2]: 34.7 °C

Sequence: GCTGGTGGAAACATCGGC ((.(.((....)).).))
- folding enthalpy [1]: -30.4 kcal/mol
- Tm [2]: 43 °C

Sequence: GTTTAGCCGAAAGGCAAC (((..(((....))))))
- folding enthalpy [1]: -8.63 kcal/mol
- Tm [2]: 33.7 °C

Sequence: GTCCTGCGAAAGCAAGAC (((.(((....))).)))
- folding enthalpy [1]: -23.3 kcal/mol
- Tm [2]: 48.1 °C

Sequence: GCCTAGCGAAAGCGATGC ((.(.((....)).).))
- folding enthalpy [1]: -13.4 kcal/mol
- Tm [2]: 44.1 °C

Sequence: GTTATTGGAAACAATGAC ((.((((....)))).))
- folding enthalpy [1]: -32.5 kcal/mol
- Tm [2]: 36.9 °C

Sequence: CGCGACGGAAACGTAGCG (((.(((....))).)))
- folding enthalpy [1]: -38.6 kcal/mol
- Tm [2]: 58.6 °C

Sequence: GATGGCGGAAACGTCATC ((((.((....)).))))
- folding enthalpy [1]: -43.7 kcal/mol
- Tm [2]: 55.3 °C

Sequence: GCCATCGAAAGATTGGC ((((((....))).)))
- folding enthalpy [1]: -30.3 kcal/mol
- Tm [2]: 50.7 °C

Sequence: GGGTGCGAAAGCAGGCCC ((((((....)))..)))
- folding enthalpy [1]: -18.2 kcal/mol
- Tm [2]: 52.9 °C

Sequence: GCATCCGAAAGGAGTTGC ((((((....)))..)))
- folding enthalpy [1]: -15.4 kcal/mol
- Tm [2]: 37.9 °C

Sequence: GAGCTCCGAAAGGACTC (((.(((....))))))
- folding enthalpy [1]: -23.6 kcal/mol
- Tm [2]: 47.4 °C

Sequence: GATCGCTTGGGCGATC ((((((....))))))
- folding enthalpy [1]: -27.7 kcal/mol
- Tm [2]: 69.1 °C

Sequence: GGCGCTACGAAAGTAGCC (((..(((....))))))
- folding enthalpy [1]: -9.44 kcal/mol
- Tm [2]: 49.4 °C

Sequence: GACGATGGAAACATCATC ((.((((....)))).))
- folding enthalpy [1]: -18.4 kcal/mol
- Tm [2]: 33.4 °C

Sequence: GCCTATGGAAACATAGAC (.(((((....))))).)
- folding enthalpy [1]: -17.4 kcal/mol
- Tm [2]: 32.6 °C

Sequence: GTCAAGGGAAACCTTGGC (.(((((....))))).)
- folding enthalpy [1]: -33.1 kcal/mol
- Tm [2]: 49.4 °C

Sequence: GAGCTGGGAAACCAGTTC ((.((((....)))).))
- folding enthalpy [1]: -24.4 kcal/mol
- Tm [2]: 47.4 °C

Sequence: GCAGCCGAAAGGCAATGC ((((((....)))..)))
- folding enthalpy [1]: -17 kcal/mol
- Tm [2]: 52.1 °C

Sequence: GCGATACCGAAAGGTCGC (((..(((....))))))
- folding enthalpy [1]: -29.3 kcal/mol
- Tm [2]: 54.3 °C

Sequence: GCACAGCGAAAGCTTAGC ((..(((....)))..))
- folding enthalpy [1]: -10.9 kcal/mol
- Tm [2]: 31.8 °C

Sequence: GTTGGCGGAAACGTCAAC ((((.((....)).))))
- folding enthalpy [1]: -36.7 kcal/mol
- Tm [2]: 56.8 °C

Sequence: GAACACGAAAGTGATTC ((((((....))).)))
- folding enthalpy [1]: -18.1 kcal/mol
- Tm [2]: 37.2 °C

Sequence: GCGCCAACGAAAGTTCGC (((..(((....))))))
- folding enthalpy [1]: -24.3 kcal/mol
- Tm [2]: 43.5 °C

Sequence: GGATTCGAAAGAAGCTCC ((((((....)))..)))
- folding enthalpy [1]: -14.2 kcal/mol
- Tm [2]: 32.8 °C

Sequence: GCGATGCGAAAGCACTGC ((..(((....)))..))
- folding enthalpy [1]: -19.1 kcal/mol
- Tm [2]: 45.2 °C

Sequence: GGATCGCGAAAGCGTTCC (((.(((....))).)))
- folding enthalpy [1]: -27.7 kcal/mol
- Tm [2]: 57.8 °C

Sequence: CGTTCCGGAAACGGCACG (((.(((....))).)))
- folding enthalpy [1]: -34.9 kcal/mol
- Tm [2]: 48.5 °C

Sequence: GCTAAGCGAAAGCAGAGC (((..((....))..)))
- folding enthalpy [1]: -23.9 kcal/mol
- Tm [2]: 43.4 °C

Sequence: GCGACACTTCGC ((((....))))
- folding enthalpy [1]: -26.7 kcal/mol
- Tm [2]: 52.1 °C

Sequence: CGCGGAAGATTCCGCG ((((((....))))))
- folding enthalpy [1]: -38.7 kcal/mol
- Tm [2]: 68.9 °C
